Measured values from different studies.
Each line is one published result; the experiments were not run side by side.
Target: Serine/threonine-protein kinase A-Raf (ARAF, Homo sapiens, UniProt P10398)
One construct used (P10398 1-606): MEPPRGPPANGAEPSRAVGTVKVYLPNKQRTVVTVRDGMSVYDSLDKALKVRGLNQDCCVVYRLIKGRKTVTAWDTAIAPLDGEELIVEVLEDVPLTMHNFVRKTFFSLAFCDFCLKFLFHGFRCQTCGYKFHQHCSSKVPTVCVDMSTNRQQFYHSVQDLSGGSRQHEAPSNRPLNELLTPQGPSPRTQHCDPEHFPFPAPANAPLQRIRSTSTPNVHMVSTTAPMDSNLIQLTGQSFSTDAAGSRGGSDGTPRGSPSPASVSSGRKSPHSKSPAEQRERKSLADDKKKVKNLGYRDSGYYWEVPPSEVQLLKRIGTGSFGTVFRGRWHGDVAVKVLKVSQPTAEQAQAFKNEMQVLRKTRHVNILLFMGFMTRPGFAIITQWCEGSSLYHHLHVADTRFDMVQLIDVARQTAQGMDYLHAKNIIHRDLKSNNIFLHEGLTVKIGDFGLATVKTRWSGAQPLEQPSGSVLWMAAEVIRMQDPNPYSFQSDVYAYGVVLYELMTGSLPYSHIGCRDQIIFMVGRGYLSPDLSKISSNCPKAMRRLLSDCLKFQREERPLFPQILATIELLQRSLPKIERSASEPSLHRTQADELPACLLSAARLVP

Compound	assay	test system	conditions	quantity	result
CC(C)(O)[C@H]1CC[C@H](Nc2ccc3ncc(-c4cccc(C(F)(F)F)c4)n3n2)CC1	enzyme activity, inhibitor	–	1 µM	remaining activity	96.9%
CCCCNc1ncc2c(-c3ccc(F)cc3)nn(C[C@H]3CC[C@H](N)CC3)c2n1	target engagement in cells, inhibitor, chemoproteomics	–	20 mM	inhibition	32.9%
Cc1cc(NC(=O)c2cccc3cc(-c4cccc5[nH]nc(N)c45)ccc23)ccc1F	enzyme activity, inhibitor	–	0.1 µM	activity vs control	98%
O=C(Nc1cnn(-c2csc(C(=O)NC3COC3)c2)c1)Nc1c(F)cccc1Cl	enzyme activity, inhibitor	–	5 µM	remaining activity	94.4%
CCN1CCN(Cc2ccc(NC(=O)c3ccc(C)c(Oc4ccnc5[nH]ccc45)c3)cc2C(F)(F)F)CC1	target engagement in cells, inhibitor, chemoproteomics	A-375	5 µM	inhibition	-85.6%
COc1cccc2c(NCc3ccccc3)nc(-n3c(N)nc4ccccc43)nc12	target engagement in cells, inhibitor, chemoproteomics	–	20 mM	inhibition	-7.3%
COc1cc(Cl)c(C(=O)N[C@@H](CN[C@H]2CC[C@@H](N)CC2)Cc2ccc(C#N)cc2)cc1-c1ccc(CN[C@H](C)c2ccc(C)cc2)o1	enzyme activity, inhibitor	–	1 µM	remaining activity	101%
CCN1CCN(Cc2ccc(NC(=O)c3ccc(C)c(/C=C/c4cnc5[nH]ccc5c4OC)c3)cc2C(F)(F)F)CC1	target engagement in cells, inhibitor, chemoproteomics	A-375	0.5 µM	inhibition	-68.8%
O=C1NC(=O)c2cc(Nc3ccc(F)cc3)c(Nc3ccc(F)cc3)cc21	cell-free assay	–	0.5 µM	remaining signal	90.7%
Cc1sc(C(=O)NC2COC2)cc1-n1cc(NC(=O)Nc2c(F)cccc2Cl)cn1	enzyme activity, inhibitor	–	10 µM	remaining activity	84.1%
CN1CC(Oc2cnc(C#N)cc2-c2ccn3nc(NC(=O)C4CC4)cc3c2)C1	enzyme activity, inhibitor	–	1 µM	inhibition	1%
CNC(=O)c1cc(Oc2ccc(NC(=O)Nc3ccc(Cl)c(C(F)(F)F)c3)cc2)ccn1	cell-free assay	–	0.5 µM	remaining signal	7.04%
